The values that follow come from ChEMBL document CHEMBL1152552, “Death receptor 5 promoter-enhancing compounds isolated from Catimbium speciosum and their enhancement effect on TRAIL-induced apoptosis” (Bioorg Med Chem, 2009).

SMILES strings stand for the structures. Active and inactive are the calls of the source. The rule behind the calls is not given here.

Assay [1] addresses Tumor necrosis factor receptor superfamily member 10B (Homo sapiens) (UniProt O14763). Briefly: Induction of DR5 receptor promotor activity in human DLD1 cells co-transfected with Sac1 at 43.9 uM after 24 hrs by luciferase assay. Format: cell-based. The settings on record: DLD-1.
The target is the same in assay [2]. Briefly: Induction of DR5 receptor promotor activity in human DLD1 cells co-transfected with Sac1 at 39 uM after 24 hrs by luciferase assay. The assay is classed as cell-based. The following applies: DLD-1.
Assay [3] has the same target. Briefly: Induction of DR5 receptor promotor activity in human DLD1 cells co-transfected with Sac1 cells at 18.5 uM after 24 hrs by luciferase assay. The assay is classed as cell-based.
For assay [4], the system named is DLD-1. Briefly: Cytotoxicity against human DLD1 cells co-transfected with Sac1 after 24 hrs. Format: functional, cell-based. The following applies: DLD-1, 24 h.
Assay [5] relates to DLD-1. Briefly: Induction of DR5 protein expression in human DLD1 cells co-transfected with Sac1 cells after 24 hrs by Western blot analysis. Format: functional, cell-based. The essentials: (§1)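 Lysates of DLD1/TR cells treated 24 h (procaspase-8 after combined TRAIL exposure). Equal protein resolved by SDS-PAGE: 15% for Bcl-xL, 12.5% for DR5, 10% for caspase-8. Transferred to PVDF and probed 1 h at room temperature with primary antibody, then HRP secondary 1 h. Chemiluminescent detection with β-actin as loading control.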
On the technique in general: Immunoblotting shows a protein as a band on a membrane.

The subject of assay [6] is DLD-1. In words: Induction of DR5 gene expression in human DLD1 cells co-transfected with Sac1 cells at 9.3 uM after 24 hrs by RT-PCR analysis. Format: functional.
Assay [7] concerns DLD-1. In words: Induction of DR4 gene expression in human DLD1 cells co-transfected with Sac1 cells after 24 hrs by RT-PCR analysis. The assay is classed as functional, cell-based.
Assay [8] has as its system DLD-1. In words: Decrease in Bcl-xL mRNA expression in human DLD1 cells co-transfected with Sac1 cells at 9.3 uM after 24 hrs by RT-PCR analysis. The assay is classed as functional, cell-based.
Assay [9] deals with DLD-1. Briefly: Decrease in Bcl-xL mRNA expression in human DLD1 cells co-transfected with Sac1 cells at 18.5 uM after 24 hrs by RT-PCR analysis. Format: functional, cell-based.
Assay [10] concerns DLD-1. Briefly: Decrease in Bcl-xL protein expression in human DLD1 cells co-transfected with Sac1 cells after 24 hrs by Western blot analysis. Format: functional, cell-based. The essentials:
as §1

Assay [11] deals with DLD-1. Briefly: Induction of apoptosis in TRAIL-resistant human DLD1 cells assessed as accumulation in sub-G1 phase after 24 hrs using annexin-V-FITC/propidium iodide staining by flow cytometry. Format: functional. A general note: A flow cytometer gives signals particle by particle.
Assay [12] deals with DLD-1. In words: Induction of apoptosis in TRAIL-resistant human DLD1 cells assessed as accumulation in sub-G1 phase at 9.3 uM after 24 hrs using annexin-V-FITC/propidium iodide staining by flow cytometry in presence of TRAIL. Format: functional.
Assay [13] relates to DLD-1. Briefly: Induction of apoptosis in TRAIL-resistant human DLD1 cells assessed as accumulation in sub-G1 phase at 18.5 uM after 24 hrs using annexin-V-FITC/propidium iodide staining by flow cytometry in presence of TRAIL. The assay is classed as functional.
In assay [14] the test system is DLD-1. In words: Induction of apoptosis in TRAIL-resistant human DLD1 cells assessed as late apoptotic cells at 9.3 uM after 24 hrs using annexin-V-FITC/propidium iodide staining by flow cytometry in presence of TRAIL. Format: functional.
Assay [15] relates to DLD-1. Briefly: Induction of apoptosis in TRAIL-resistant human DLD1 cells assessed as early apoptotic cells at 9.3 uM after 24 hrs using annexin-V-FITC/propidium iodide staining by flow cytometry in presence of TRAIL. The assay is classed as functional.
In assay [16] the test system is DLD-1. Briefly: Induction of apoptosis in TRAIL-resistant human DLD1 cells assessed as late apoptotic cells at 18.5 uM after 24 hrs using annexin-V-FITC/propidium iodide staining by flow cytometry in presence of TRAIL. Format: functional.
The test system of assay [17] is DLD-1. Briefly: Induction of apoptosis in TRAIL-resistant human DLD1 cells assessed as early apoptotic cells at 18.5 uM after 24 hrs using annexin-V-FITC/propidium iodide staining by flow cytometry in presence of TRAIL. The assay is classed as functional.
Assay [18] concerns AGS. In words: Induction of apoptosis in TRAIL-resistant human AGS cells assessed as late apoptotic cells at 9.3 uM after 24 hrs using annexin-V-FITC/propidium iodide staining by flow cytometry in presence of TRAIL. Format: functional.
The subject of assay [19] is AGS. Briefly: Induction of apoptosis in TRAIL-resistant human AGS cells assessed as early apoptotic cells at 9.3 uM after 24 hrs using annexin-V-FITC/propidium iodide staining by flow cytometry in presence of TRAIL. Format: functional.
Assay [20] concerns AGS. In words: Induction of apoptosis in TRAIL-resistant human AGS cells assessed as late apoptotic cells at 18.5 uM after 24 hrs using annexin-V-FITC/propidium iodide staining by flow cytometry in presence of TRAIL. The assay is classed as functional.
For assay [21], the system named is AGS. In words: Induction of apoptosis in TRAIL-resistant human AGS cells assessed as early apoptotic cells at 18.5 uM after 24 hrs using annexin-V-FITC/propidium iodide staining by flow cytometry in presence of TRAIL. Format: functional.
Assay [22] relates to DLD-1. In words: Decrease in procaspase 8 in TRAIL-resistant human DLD1 cells co-transfected with Sac1 cells at 18.5 uM by Western blot analysis in presence of TRAIL. Format: functional, cell-based. The essentials:
as §1

Assay [23] has as its system DLD-1. Briefly: Activation of caspase 3 in TRAIL-resistant human DLD1 cells co-transfected with Sac1 cells by luminescent assay in presence of TRAIL. The assay is classed as functional, cell-based. The essentials:
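Cells exposed 24 h to 4.6, 9.3 or 18.5 uM test agent and/or 100 ng/mL TRAIL, harvested and lysed. Lysate incubated with luminogenic z-DEVD-aminoluciferin substrate (Caspase-Glo 3/7) for 1 h at room temperature; luminescence read on a luminometer.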

For assay [24], the system named is DLD-1. In words: Induction of apoptosis in TRAIL-resistant human DLD1 cells assessed as accumulation in sub-G1 phase at 18.5 uM after 24 hrs using annexin-V-FITC/propidium iodide staining by flow cytometry in presence of TRAIL/z-IETD-fmk caspase 8 inhibitor. Format: functional, cell-based. The essentials: (§2)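 DLD1/TR cells incubated 24 h with 18.5 uM test agent and 100 ng/mL TRAIL, plus either caspase-8 inhibitor z-IETD-fmk at 25 uM or caspase-9 inhibitor z-LEHD-fmk at 20 uM. Ethanol-fixed, PI/RNase stained, sub-G1 fraction read by flow cytometry (at least 20,000 events). Run in triplicate.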

Assay [25] relates to DLD-1. Briefly: Induction of apoptosis in TRAIL-resistant human DLD1 cells assessed as accumulation in sub-G1 phase at 18.5 uM after 24 hrs using annexin-V-FITC/propidium iodide staining by flow cytometry in presence of TRAIL/caspase 9 inhibitor. The assay is classed as functional, cell-based. The essentials:
as §2

Assay [26] relates to DLD-1. In words: Induction of apoptosis in TRAIL-resistant human DLD1 cells assessed as accumulation in sub-G1 phase at 18.5 uM after 24 hrs using annexin-V-FITC/propidium iodide staining by flow cytometry in presence of TRAIL/human recombinant DR5/Fc chimera protein. The assay is classed as functional, cell-based. The method, boiled down: (§3)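 DLD1/TR cells incubated 24 h with 18.5 uM test agent and 100 ng/mL TRAIL, plus 2.5 ug/mL human recombinant DR5/Fc or DR4/Fc chimera. Ethanol-fixed, PI/RNase stained, sub-G1 fraction read by flow cytometry (at least 20,000 events). Run in triplicate.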

The test system of assay [27] is DLD-1. In words: Induction of apoptosis in TRAIL-resistant human DLD1 cells assessed as accumulation in sub-G1 phase at 18.5 uM after 24 hrs using annexin-V-FITC/propidium iodide staining by flow cytometry in presence of TRAIL/human recombinant DR4/Fc chimera protein. The assay is classed as functional, cell-based. The method, boiled down: as §3
Assay [28] has as its system DLD-1. In words: Increase in CHOP mRNA expression in human DLD1 cells co-transfected with Sac1 cells. The assay is classed as functional, cell-based.
The test system of assay [29] is DLD-1. In words: Induction of DR5 gene expression in human DLD1 cells co-transfected with Sac1 cells at 18.5 uM after 24 hrs by RT-PCR analysis.

Sequence of Tumor necrosis factor receptor superfamily member 10B (Homo sapiens) (O14763 whole entry): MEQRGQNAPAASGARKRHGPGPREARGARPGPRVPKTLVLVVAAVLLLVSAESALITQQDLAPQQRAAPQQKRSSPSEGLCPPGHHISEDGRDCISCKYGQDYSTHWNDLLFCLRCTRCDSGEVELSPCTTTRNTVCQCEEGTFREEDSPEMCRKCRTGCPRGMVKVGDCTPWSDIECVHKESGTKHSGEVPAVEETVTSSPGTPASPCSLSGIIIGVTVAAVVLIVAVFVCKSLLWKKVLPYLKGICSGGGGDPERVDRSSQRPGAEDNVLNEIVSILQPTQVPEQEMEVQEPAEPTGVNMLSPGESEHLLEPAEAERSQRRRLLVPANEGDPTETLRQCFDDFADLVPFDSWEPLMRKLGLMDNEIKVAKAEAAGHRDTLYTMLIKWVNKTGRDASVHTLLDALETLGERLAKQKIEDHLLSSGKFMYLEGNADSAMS

In the case of `COc1cc(/C=C/c2ccccc2)oc(=O)c1`, the fold change (FC) in assay [1] worked out at 2.5.
On to `O=C1C[C@@H](c2ccccc2)Oc2cc(O)cc(O)c21`, for which the fold change (FC) in [2] was found to be 2.5.
For the molecule `COc1cc(O)cc(O)c1C(=O)/C=C/c1ccccc1` [CARDAMOMIN], the results for the fold change (FC) (in assay [3]; with DLD-1 [6]; in the assay on DLD-1 [29]) were 4.1, 2 and 4.1, respectively. The half-inhibitory concentration (IC50) (as a rule, the midpoint of a concentration-inhibition curve) in the assay on DLD-1 [4] came out at 41.8 µM. Further, the Activity entry in the assay on DLD-1 [5] is “Dose-dependent effect”; in the assay with DLD-1 [7], “Dose-dependent effect”; in the assay on DLD-1 [10] it was “Dose-dependent effect”; in the assay with DLD-1 [11] it was 15.5%; in the assay with DLD-1 [12], 41.9%; in the assay with DLD-1 [13] it was 55.8%. In addition, the Activity in the assay on DLD-1 [14] worked out at 14.3%; in the assay on DLD-1 [15], 14.1%; with DLD-1 [16], 20.5%; in the assay with DLD-1 [17], 26.7%; in the assay with AGS [18], 3%; in the assay with AGS [19], 15%. Moreover, the Activity in the assay on AGS [20] is 5%; with AGS [21] it was 30.2%; in the assay on DLD-1 [23], “Dose-dependent effect”; in the assay with DLD-1 [28], “Dose-dependent effect”. The result in the assay on DLD-1 [8], in the assay with DLD-1 [9], with DLD-1 [22] and in the assay on DLD-1 [26] was Active. The outcome in the assay on DLD-1 [24], in the assay on DLD-1 [25] and with DLD-1 [27] was inactive.
